Laboratory results as given in ChEMBL document CHEMBL1926577, “Novel 1,3,4-heterodiazole analogues: synthesis and in-vitro antitumor activity” (2012).

Tests used:
Format in all cases: functional
CCRF-CEM = test: Growth inhibition of human CCRF-CEM cells at 10 uM after 48 hrs by coulter counter method; conditions: read-out: GI
Method in brief: (§1)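 NCI 60-cell-line panel, single dose. Compound dissolved first in DMSO, then diluted in phosphate-buffered saline so that every final dilution held under 1% DMSO. Duplicate wells received cells at 6 × 10⁴ cells/ml. Controls held PBS/DMSO at the same dilution. Plates were incubated 48 h at 37 °C under 5% CO₂. Cells were then diluted 10-fold in saline and counted on a Coulter counter, with counts corrected for the dilution. Results are given as percent growth inhibition.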

HL-60(TB) = test: Growth inhibition of human HL-60(TB) cells at 10 uM after 48 hrs by coulter counter method; conditions: HL-60, 48 h, read-out: GI
Method in brief: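 Single-dose screen on the NCI 60-line panel (leukemia subpanel). Compound is dissolved in DMSO and diluted in PBS, with final DMSO below 1%. Duplicate wells hold 6 × 10⁴ cells/ml at 37 °C, 5% CO₂, for 48 h. Cells are counted by Coulter counter after 10-fold saline dilution. Read-out is percent growth versus PBS/DMSO controls, expressed as % growth inhibition.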

K562 = test: Growth inhibition of human K562 cells at 10 uM after 48 hrs by coulter counter method; conditions: K562, 48 h, read-out: GI; method in brief: as §1
MOLT-4 = test: Growth inhibition of human MOLT4 cells at 10 uM after 48 hrs by coulter counter method; conditions: MOLT-4, 48 h, read-out: GI; method in brief: as §1
RPMI-8226 = test: Growth inhibition of human RPMI8226 cells at 10 uM after 48 hrs by coulter counter method; conditions: RPMI-8226, 48 h, read-out: GI; method in brief: as §1
SR = test: Growth inhibition of human SR cells at 10 uM after 48 hrs by coulter counter method; conditions: read-out: GI; method in brief: as §1
A549 = test: Growth inhibition of human A549 cells at 10 uM after 48 hrs by coulter counter method; conditions: A549, 48 h, read-out: GI; method in brief: as §1
EKVX = test: Growth inhibition of human EKVX cells at 10 uM after 48 hrs by coulter counter method; conditions: read-out: GI; method in brief: as §1
NCI-H226 = test: Growth inhibition of human NCI-H226 cells at 10 uM after 48 hrs by coulter counter method; conditions: NCI-H226, 48 h, read-out: GI; method in brief: as §1
NCI-H23 = test: Growth inhibition of human NCI-H23 cells at 10 uM after 48 hrs by coulter counter method; conditions: NCI-H23, 48 h, read-out: GI; method in brief: as §1
NCI-H322M = test: Growth inhibition of human NCI-H322M cells at 10 uM after 48 hrs by coulter counter method; conditions: read-out: GI; method in brief: as §1
NCI-H522 = test: Growth inhibition of human NCI-H522 cells at 10 uM after 48 hrs by coulter counter method; conditions: NCI-H522, 48 h, read-out: GI; method in brief: as §1
HCT-116 = test: Growth inhibition of human HCT116 cells at 10 uM after 48 hrs by coulter counter method; conditions: HCT-116, 48 h, read-out: GI; method in brief: as §1
HCT-15 = test: Growth inhibition of human HCT15 cells at 10 uM after 48 hrs by coulter counter method; conditions: HCT-15, 48 h, read-out: GI; method in brief: as §1
HT-29 = test: Growth inhibition of human HT-29 cells at 10 uM after 48 hrs by coulter counter method; conditions: HT-29, 48 h, read-out: GI; method in brief: as §1
KM12 = test: Growth inhibition of human KM12 cells at 10 uM after 48 hrs by coulter counter method; conditions: KM12, 48 h, read-out: GI; method in brief: as §1
SF-268 = test: Growth inhibition of human SF268 cells at 10 uM after 48 hrs by coulter counter method; conditions: SF-268, 48 h, read-out: GI; method in brief: as §1
SF-295 = test: Growth inhibition of human SF295 cells at 10 uM after 48 hrs by coulter counter method; conditions: SF-295, 48 h, read-out: GI; method in brief: as §1
SNB-19 = test: Growth inhibition of human SNB19 cells at 10 uM after 48 hrs by coulter counter method; conditions: SNB-19, 48 h, read-out: GI; method in brief: as §1
SNB-75 = test: Growth inhibition of human SNB75 cells at 10 uM after 48 hrs by coulter counter method; conditions: SNB-75, 48 h, read-out: GI; method in brief: as §1
U-251 = test: Growth inhibition of human U251 cells at 10 uM after 48 hrs by coulter counter method; conditions: U-251, 48 h, read-out: GI; method in brief: as §1
LOX IMVI = test: Growth inhibition of human LOXIMVI cells at 10 uM after 48 hrs by coulter counter method; conditions: read-out: GI; method in brief: as §1
Malme-3M = test: Growth inhibition of human MALME-3M cells at 10 uM after 48 hrs by coulter counter method; conditions: read-out: GI; method in brief: as §1
M14 = test: Growth inhibition of human M14 cells at 10 uM after 48 hrs by coulter counter method; conditions: M14, 48 h, read-out: GI; method in brief: as §1
MDA-MB-435 = test: Growth inhibition of human MDA-MB-435 cells at 10 uM after 48 hrs by coulter counter method; conditions: MDA-MB-435, 48 h, read-out: GI; method in brief: as §1
SK-MEL-2 = test: Growth inhibition of human SK-MEL-2 cells at 10 uM after 48 hrs by coulter counter method; conditions: SK-MEL-2, 48 h, read-out: GI; method in brief: as §1
SK-MEL-28 = test: Growth inhibition of human SK-MEL-28 cells at 10 uM after 48 hrs by coulter counter method; conditions: SK-MEL-28, 48 h, read-out: GI; method in brief: as §1
SK-MEL-5 = test: Growth inhibition of human SK-MEL-5 cells at 10 uM after 48 hrs by coulter counter method; conditions: SK-MEL-5, 48 h, read-out: GI; method in brief: as §1
UACC-257 = test: Growth inhibition of human UACC257 cells at 10 uM after 48 hrs by coulter counter method; conditions: UACC-257, 48 h, read-out: GI; method in brief: as §1
UACC-62 = test: Growth inhibition of human UACC62 cells at 10 uM after 48 hrs by coulter counter method; conditions: UACC-62, 48 h, read-out: GI; method in brief: as §1
IGROV-1 = test: Growth inhibition of human IGROV1 cells at 10 uM after 48 hrs by coulter counter method; conditions: IGROV-1, 48 h, read-out: GI; method in brief: as §1
OVCAR-8 = test: Growth inhibition of human OVCAR8 cells at 10 uM after 48 hrs by coulter counter method; conditions: OVCAR-8, 48 h, read-out: GI; method in brief: as §1
NCI/ADR-RES = test: Growth inhibition of human NCI/ADR-RES cells at 10 uM after 48 hrs by coulter counter method; conditions: read-out: GI; method in brief: as §1
786-0 = test: Growth inhibition of human 786-0 cells at 10 uM after 48 hrs by coulter counter method; conditions: 786-0, 48 h, read-out: GI; method in brief: as §1
A498 = test: Growth inhibition of human A498 cells at 10 uM after 48 hrs by coulter counter method; conditions: A498, 48 h, read-out: GI; method in brief: as §1
ACHN = test: Growth inhibition of human ACHN cells at 10 uM after 48 hrs by coulter counter method; conditions: read-out: GI; method in brief: as §1
CAKI-1 = test: Growth inhibition of human Caki1 cells at 10 uM after 48 hrs by coulter counter method; conditions: CAKI-1, 48 h, read-out: GI; method in brief: as §1
SN12C = test: Growth inhibition of human SN12C cells at 10 uM after 48 hrs by coulter counter method; conditions: read-out: GI; method in brief: as §1
TK-10 = test: Growth inhibition of human TK10 cells at 10 uM after 48 hrs by coulter counter method; conditions: TK-10, 48 h, read-out: GI; method in brief: as §1
UO-31 = test: Growth inhibition of human UO31 cells at 10 uM after 48 hrs by coulter counter method; conditions: UO-31, 48 h, read-out: GI; method in brief: as §1
PC-3 = test: Growth inhibition of human PC3 cells at 10 uM after 48 hrs by coulter counter method; conditions: PC-3, 48 h, read-out: GI; method in brief: as §1
MCF7 = test: Growth inhibition of human MCF7 cells at 10 uM after 48 hrs by coulter counter method; conditions: MCF7, 48 h, read-out: GI; method in brief: as §1
BT-549 = test: Growth inhibition of human BT549 cells at 10 uM after 48 hrs by coulter counter method; conditions: BT-549, 48 h, read-out: GI; method in brief: as §1
T47D = test: Growth inhibition of human T47D cells at 10 uM after 48 hrs by coulter counter method; conditions: read-out: GI; method in brief: as §1
MDA-MB-468 = test: Growth inhibition of human MDA-MB-468 cells at 10 uM after 48 hrs by coulter counter method; conditions: MDA-MB-468, 48 h, read-out: GI; method in brief: as §1

Work on `NC1=CC(N)=NC2OC(c3ccccc3)=NN12` (stereo not given) yielded an inhibition of growth at 10 µM (CCRF-CEM) of under 10%, an inhibition of growth at 10 µM (HL-60(TB)) of 15.6% and an inhibition of growth at 10 µM (K562) of under 10%. It also gave an inhibition of growth at 10 µM (MOLT-4) of 10.4%, an inhibition of growth at 10 µM (RPMI-8226) of under 10% and an inhibition of growth at 10 µM (SR) of 10.4%. The inhibition of growth at 10 µM (A549) was under 10%, the inhibition of growth at 10 µM (EKVX) was under 10% and the inhibition of growth at 10 µM (NCI-H226) was under 10%. For the same compound, the inhibition of growth at 10 µM (NCI-H23) was under 10%, the inhibition of growth at 10 µM (NCI-H322M) was under 10% and the inhibition of growth at 10 µM (NCI-H522) was under 10%. The inhibition of growth at 10 µM (HCT-116) was under 10%, the inhibition of growth at 10 µM (HCT-15) was under 10% and the inhibition of growth at 10 µM (HT-29) was under 10%. It also gave an inhibition of growth at 10 µM (KM12) of under 10%, an inhibition of growth at 10 µM (SF-268) of under 10% and an inhibition of growth at 10 µM (SF-295) of 15.6%. The inhibition of growth at 10 µM (SNB-19) was under 10%, the inhibition of growth at 10 µM (SNB-75) was under 10% and the inhibition of growth at 10 µM (U-251) was under 10%. The inhibition of growth at 10 µM (LOX IMVI) was under 10%, the inhibition of growth at 10 µM (Malme-3M) was under 10% and the inhibition of growth at 10 µM (M14) was under 10%. For the same compound, the inhibition of growth at 10 µM (MDA-MB-435) was under 10%, the inhibition of growth at 10 µM (SK-MEL-2) was under 10% and the inhibition of growth at 10 µM (SK-MEL-28) was under 10%. It also gave an inhibition of growth at 10 µM (SK-MEL-5) of under 10%, an inhibition of growth at 10 µM (UACC-257) of under 10% and an inhibition of growth at 10 µM (UACC-62) of under 10%. For the same compound, the inhibition of growth at 10 µM (IGROV-1) was under 10%, the inhibition of growth at 10 µM (OVCAR-8) was under 10% and the inhibition of growth at 10 µM (NCI/ADR-RES) was under 10%. It also gave an inhibition of growth at 10 µM (786-0) of under 10%, an inhibition of growth at 10 µM (A498) of under 10% and an inhibition of growth at 10 µM (ACHN) of under 10%. For the same compound, the inhibition of growth at 10 µM (CAKI-1) was under 10%, the inhibition of growth at 10 µM (SN12C) was under 10% and the inhibition of growth at 10 µM (TK-10) was under 10%. For the same compound, the inhibition of growth at 10 µM (UO-31) was 27%, the inhibition of growth at 10 µM (PC-3) was under 10% and the inhibition of growth at 10 µM (MCF7) was under 10%. For the same compound, the inhibition of growth at 10 µM (BT-549) was under 10%, the inhibition of growth at 10 µM (T47D) was under 10% and the inhibition of growth at 10 µM (MDA-MB-468) was under 10%.
